Measured values reported in ChEMBL document CHEMBL1687879, “Synthesis, glucose uptake activity and structure-activity relationships of some novel glitazones incorporated with glycine, aromatic and alicyclic amine moieties via two carbon acyl linker” (2011).

Key:
Type in all cases: functional, Diaphragm
[1] = Antidiabetic activity in rat hemidiaphragm assessed as glucose uptake at 1 mg after 45 mins in absence of insulin
In short: (§1)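 Isolated rat hemi-diaphragm in Tyrode, test agent at 1 mg or 2 mg with or without insulin; 45 min incubation at 21 °C, shaking at 60 cycles/min. Medium glucose measured by GOD/POD enzymatic method; uptake expressed as mg/dl/45 min. Run in triplicate, mean ± SEM; groups compared by one-way ANOVA with Dunnett's post-test.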

[2] = Antidiabetic activity in rat hemidiaphragm assessed as glucose uptake at 2 mg after 45 mins in presence of insulin; in short: as §1
[3] = Antidiabetic activity in rat hemidiaphragm assessed as glucose uptake at 1 mg after 45 mins in presence of insulin; in short: as §1
[4] = Antidiabetic activity in rat hemidiaphragm assessed as glucose uptake at 2 mg after 45 mins in absence of insulin; in short: as §1

Structure (SMILES)	Activity [1] [mg/dL]	Activity [2] [mg/dL]	Activity [3] [mg/dL]	Activity [4] [mg/dL]
O=C(CN1C(=O)S/C(=C\c2ccc(Cl)cc2)C1=O)Nc1ccccc1	16.83	36.66	36.03	16.9
O=C(CN1C(=O)S/C(=C\c2ccccc2Cl)C1=O)Nc1ccccc1	13.81	27.16	26.03	14.03
O=C(CN1C(=O)S/C(=C\c2cccc(Cl)c2)C1=O)Nc1ccccc1	17.83	40.5	39	17.63
CCOC(=O)CNC(=O)CN1C(=O)S/C(=C\c2ccc(OC)cc2)C1=O	18.28	43.07	41.5	18.79
O=C(COc1ccc(/C=C2\SC(=O)NC2=O)cc1)Nc1ccccc1	18.46	42.69	41.16	18.5
O=C(COc1ccc(/C=C2\SC(=S)NC2=O)cc1)Nc1ccccc1	16.16	35.33	34.66	16.33
CCc1cccc(CC)c1NC(=O)COc1ccc(/C=C2\SC(=S)NC2=O)cc1	14.5	28.5	28.83	15.66
CCc1cccc(CC)c1NC(=O)COc1ccc(/C=C2\SC(=O)NC2=O)cc1	15.82	29.8	29	15
COc1ccc(NC(=O)COc2ccc(/C=C3\SC(=O)NC3=O)cc2)cc1	16.66	35.66	34.16	16.83
COc1ccc(NC(=O)COc2ccc(/C=C3\SC(=S)NC3=O)cc2)cc1	16.91	37.09	35	17.01
Cc1ccc(NC(=O)COc2ccc(/C=C3\SC(=O)NC3=O)cc2)cc1	16	33.5	33.83	16.16
Cc1ccc(NC(=O)COc2ccc(/C=C3\SC(=S)NC3=O)cc2)cc1	15.33	34.16	33.79	16.56
COc1ccc(/C=C2\SC(=O)N(CC(=O)Nc3ccccc3)C2=O)cc1	18.71	43.9	42.16	19.66
O=C(CN1C(=O)S/C(=C\c2ccc(Cl)cc2Cl)C1=O)Nc1ccccc1	18.33	42.44	41.93	18.5
O=C(CN1C(=O)S/C(=C\c2ccccc2O)C1=O)Nc1ccccc1	18	42.26	41.85	18.33
O=C(CN1C(=O)S/C(=C\C=C\c2ccccc2)C1=O)Nc1ccccc1	15	36.66	36.16	16.16
O=C(CN1C(=O)S/C(=C\c2ccccc2)C1=O)Nc1ccccc1	17.72	39	38.3	18
O=C(CN1C(=O)S/C(=C\c2ccco2)C1=O)Nc1ccccc1	15.66	32.29	32.16	15.86
COc1cc(/C=C2\SC(=O)N(CC(=O)Nc3ccccc3)C2=O)ccc1O	15.5	30.83	28.5	16.96
CN(CCOc1ccc(CC2SC(=O)NC2=O)cc1)c1ccccn1 (stereo not given) [ROSIGLITAZONE]	19	50.33	48.34	20.36
